Data as given in ChEMBL document CHEMBL1145937, “Optimization of the pharmacophore model for 5-HT7R antagonism. Design and synthesis of new naphtholactam and naphthosultam derivatives” (J Med Chem, 2003).

Tests used:
[1] = molecular target: T1, 5-hydroxytryptamine receptor 7 (Rattus norvegicus, UniProt P32305); test: Binding affinity towards 5-hydroxytryptamine receptor 7 on rat hypothalamus membranes using [3H]5-CT as radioligand.; type: tissue-based, Membrane
How it was run: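 Rat hypothalamus homogenized in ice-cold 50 mM Tris-HCl pH 7.4, spun at 48 000g, washed and preincubated at 37 °C for 10 min. Membranes were resuspended in Tris buffer with 4 mM CaCl2, 1 mg/mL ascorbic acid, 0.01 mM pargyline and 3 μM pindolol, then incubated 120 min at 23 °C with 0.5 nM [3H]-5-CT. Nonspecific binding was set by 10 μM 5-HT. GF/C filtration, scintillation counting. Ki from IC50 via Cheng–Prusoff; 2–4 assays in triplicate.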

[2] = molecular target: T2, 5-hydroxytryptamine receptor 7 (Homo sapiens, UniProt P34969); test: Binding affinity towards cloned human 5-hydroxytryptamine 7 receptor was determined in HEK293 cells using [3H]5-CT as radioligand; type: cell-based
T2 sequence (P34969 whole entry): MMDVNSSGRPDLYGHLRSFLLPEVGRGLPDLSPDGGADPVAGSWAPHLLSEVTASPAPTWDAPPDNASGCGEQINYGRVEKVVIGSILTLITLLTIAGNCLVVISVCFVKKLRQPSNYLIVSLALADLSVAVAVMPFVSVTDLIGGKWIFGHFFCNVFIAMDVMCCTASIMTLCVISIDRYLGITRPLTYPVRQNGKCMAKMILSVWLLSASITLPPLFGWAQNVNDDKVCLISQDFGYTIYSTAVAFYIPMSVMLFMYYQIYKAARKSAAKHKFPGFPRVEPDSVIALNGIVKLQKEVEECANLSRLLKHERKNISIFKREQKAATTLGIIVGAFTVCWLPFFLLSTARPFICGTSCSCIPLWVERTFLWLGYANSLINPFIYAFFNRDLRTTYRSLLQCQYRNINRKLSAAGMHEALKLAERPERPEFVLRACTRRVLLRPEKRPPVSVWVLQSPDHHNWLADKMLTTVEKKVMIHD

[3] = molecular target: T2, 5-hydroxytryptamine receptor 7; test: Non-selective inhibitory activity was determined against 5-hydroxytryptamine 7 receptor
[4] = molecular target: T2, 5-hydroxytryptamine receptor 7; test: Binding affinity towards human recombinant 5-hydroxytryptamine 7 receptor was determined using [3H]5-CT as radioligand
[5] = molecular target: T1, 5-hydroxytryptamine receptor 7; test: Binding affinity towards cloned rat 5-hydroxytryptamine 7 receptor was determined using [3H]5-HT as radioligand

T1 sequence (P32305 whole entry): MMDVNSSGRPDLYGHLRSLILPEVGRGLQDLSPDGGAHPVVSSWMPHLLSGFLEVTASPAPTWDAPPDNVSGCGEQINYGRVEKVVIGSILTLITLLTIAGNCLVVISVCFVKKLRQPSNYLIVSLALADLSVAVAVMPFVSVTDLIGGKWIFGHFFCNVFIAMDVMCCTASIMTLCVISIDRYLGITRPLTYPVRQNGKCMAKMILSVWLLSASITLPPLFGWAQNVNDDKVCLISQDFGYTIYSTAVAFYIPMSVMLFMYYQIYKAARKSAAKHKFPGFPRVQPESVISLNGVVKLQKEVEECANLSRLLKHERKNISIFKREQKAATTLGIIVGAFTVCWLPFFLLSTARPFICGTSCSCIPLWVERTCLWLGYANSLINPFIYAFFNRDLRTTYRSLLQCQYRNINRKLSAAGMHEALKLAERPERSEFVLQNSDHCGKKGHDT

| SMILES | Ki [1] [nM] | further results |
| --- | --- | --- |
| O=C1c2cccc3cccc(c23)N1CN1CCN(c2ccccc2)CC1 | > 10000 | – |
| CC1CCN(CCCCCCN2c3cccc4cccc(c34)S2(=O)=O)CC1 | > 10000 | – |
| O=C1c2cccc3cccc(c23)N1CCCN1CCN(c2ccccc2)CC1 | > 10000 | – |
| O=C1c2cccc3cccc(c23)N1CCCCN1CCCCC1 | > 10000 | – |
| CC1CCN(CC[C@@H]2CCCCN2S(=O)(=O)c2cccc3ccccc23)CC1 | – | Ki [2]: 15.8 nM |
| O=S1(=O)c2cccc3cccc(c23)N1CCCCCCN1CCN(c2ccccc2)CC1 | > 1000 | – |
| CCN(CC)C(=O)[C@@H]1C=C2c3cccc4[nH]c(Br)c(c34)C[C@H]2N(C)C1 | – | Ki [3]: 10 nM |
| O=C1Nc2cccc3c2C1(CCCCN1CCN(C2CCCCC2)CC1)CCC3 (stereo not drawn) | – | Ki [4]: 100000 nM |
| C[C@H]1CCCN(CC[C@H](C)N(C)S(=O)(=O)c2cccc3ccccc23)C1 | – | Ki [2]: 100000 nM |
| CC1CCN(CC[C@@H]2CCCN2S(=O)(=O)c2cccc3ccccc23)CC1 | – | Ki [2]: 10 nM |
| Cc1cccc(C#N)c1-c1cccc2c1-c1cccc3c1[C@@H](C2)N(C)CC3 | – | Ki [5]: 3.98 nM |
| C[C@@H]1CCCN(CC[C@H](C)N(C)S(=O)(=O)c2cccc3ccccc23)C1 | – | Ki [2]: 1580 nM |
| O=C1c2cccc3cccc(c23)N1CCCCCN1CCN(C2CCCCC2)CC1 | > 10000 | – |
| CC(C)C1CCN(CCCCCN2C(=O)c3cccc4cccc2c34)CC1 | > 1000 | – |
| CN1CCC(=C2c3ccccc3C=Cc3ccccc32)CC1 [CYPROHEPTADINE] | – | Ki [3]: 50.1 nM |
| O=C1Nc2cccc3c2C1(CCCCN1CC=C(c2ccccc2)CC1)CCC3 (stereo not drawn) | 50.1 | – |
| COc1cccc(S(=O)(=O)N2CCC[C@H]2CCN2CCC(C)CC2)c1 | – | Ki [2]: 10 nM |
| COc1ccccc1N1CCN(CCCCCCN2C(=O)c3cccc4cccc2c34)CC1 | > 1000 | – |
| CC1CCN(CCC2CCCN2S(=O)(=O)c2cccc(O)c2)CC1 (single isomer, unassigned) | 31.6 | – |
| CC1CCN(CCCCN2C(=O)c3cccc4cccc2c34)CC1 | > 1000 | – |
| CN1CCN(CCCCN2C(=O)c3cccc4cccc2c34)CC1 | > 10000 | – |
| Cn1ccnc1SCCCCN1C(=O)c2cccc3cccc1c23 | > 10000 | – |
| CC1CCN(CC[C@@H]2CCCN2S(=O)(=O)c2ccc(Cl)c(Cl)c2)CC1 | – | Ki [2]: 3.98 nM |
| COc1ccccc1N1CCN(CN2C(=O)c3cccc4cccc2c34)CC1 | > 10000 | – |

| SMILES | Ki [1] [nM] | further results |
| --- | --- | --- |
| CN1CCN(CCCCN2c3cccc4cccc(c34)S2(=O)=O)CC1 | > 10000 | – |
| O=C1c2cccc3cccc(c23)N1CCCCN1CCC(C2CCCCC2)CC1 | > 1000 | – |
| Cc1nc2sccn2c(=O)c1CCN1CCC(=C(c2ccc(F)cc2)c2ccc(F)cc2)CC1 [RITANSERIN] | – | Ki [3]: 15.8 nM |
| CC1CCN(CC[C@@H](C)N(C)S(=O)(=O)c2cccc3ccccc23)CC1 | – | Ki [2]: 31.6 nM |
| C[C@H]1CCCN(CC[C@@H](C)N(C)S(=O)(=O)c2cccc3ccccc23)C1 | – | Ki [2]: 631 nM |
| CC1CCN(CCCCCN2c3cccc4cccc(c34)S2(=O)=O)CC1 | > 10000 | – |
| CCC(CO)NC(=O)[C@@H]1C=C2c3cccc4c3c(cn4C)C[C@H]2N(C)C1 (single isomer, unassigned) [METHYSERGIDE] | – | Ki [3]: 12.6 nM |
| COc1cccc(OC)c1-c1cccc2c1-c1cccc3c1[C@@H](C2)N(C)CC3 | – | Ki [5]: 12.6 nM |
| CC1CCN(CCCCN2c3cccc4cccc(c34)S2(=O)=O)CC1 | > 10000 | – |
| O=S1(=O)c2cccc3cccc(c23)N1CCCCN1CCN(c2ccccc2)CC1 | 1000 | – |
| O=C1c2cccc3cccc(c23)N1CCCCN1CCN(c2ccccc2)CC1 | 631 | – |
| CC(C)(C)[C@@]1(O)CCN2C[C@@H]3c4ccccc4CCc4cccc(c43)[C@H]2C1 | – | Ki [3]: 63.1 nM |
| O=C1c2cccc3cccc(c23)N1CCCCCCN1CCN(c2ccccc2)CC1 | > 1000 | – |
| CC1CCN(CC[C@@H]2CCCN2S(=O)(=O)c2cccc(Br)c2)CC1 | – | Ki [2]: 2 nM |
| CN1C[C@@H](NS(=O)(=O)N(C)C)C[C@@H]2c3cccc4c3c(cn4C)C[C@H]21 [MESULERGINE] | – | Ki [3]: 7.94 nM |
| O=C1c2cccc3cccc(c23)N1CCCCN1CCC(c2ccccc2)CC1 | > 1000 | – |
| O=C1c2cccc3cccc(c23)N1CCCCCN1CC=C(c2ccccc2)CC1 | > 1000 | – |
| O=C1c2cccc3cccc(c23)N1CCCCN1CC=C(c2ccccc2)CC1 | > 1000 | – |
| COc1ccccc1N1CCN(CCCN2C(=O)c3cccc4cccc2c34)CC1 | 398 | – |
| O=S1(=O)c2cccc3cccc(c23)N1CCCCCN1CCC(C2CCCCC2)CC1 | > 10000 | – |
| Cc1cccc(O)c1-c1cccc2c1-c1cccc3c1[C@@H](C2)N(C)CC3 | – | Ki [5]: 25.1 nM |
| O=C1c2cccc3cccc(c23)N1CCCCN1CCN(C2CCCCC2)CC1 | > 10000 | – |
| O=S1(=O)c2cccc3cccc(c23)N1CCCCN1CCCCC1 | > 10000 | – |
| Cc1cccc(S(=O)(=O)N(C)[C@H](C)CCN2CCC(C)CC2)c1 [SB-258719] | 79.4 | – |
